Data reported in the EternaBench riboswitch data.

Tested on: MS2 coat protein
Experiment: apparent Kd, MS2 coat protein; higher = weaker binding; RNA-MaP array; FMN 200 µM where present
Procedure, shortened: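 The titrant was SNAP-549-labelled MS2 coat protein, run from 0.7 or 1.5 nM in doubling steps to 3 µM. It was applied to designs transcribed by stalled E. coli RNA polymerase on Illumina sequencing-chip clusters, without ligand first and then with constant ligand, in 100 mM Tris-HCl pH 7.5, 80 mM KCl, 4 mM MgCl2, BSA, DTT, yeast tRNA and Tween-20. The apparent Kd is the median of filtered per-cluster binding-curve fits, with green signal normalised to red-channel RNA signal and control-cluster median Fmax.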

[1] = designed as: ON switch for flavin mononucleotide, no ligand
[2] = ligand present: flavin mononucleotide, designed as: ON switch for flavin mononucleotide
[3] = designed as: OFF switch for flavin mononucleotide, no ligand
[4] = ligand present: flavin mononucleotide, designed as: OFF switch for flavin mononucleotide

| Sequence | apparent Kd [1] [nM] | apparent Kd [2] [nM] | apparent Kd [3] [nM] | apparent Kd [4] [nM] |
| --- | --- | --- | --- | --- |
| AAAACAUGAGGAUCACCCAUGUAAAGAUCAGUUAAUAGAGGUGAGGAUAUACGAACUUAAAGGUAGUAGAAGGCACUGGGUACA | 35.9 | 30 | – | – |
| UUCGUGCAGCUUUGCUGUACGCGUACAUGAGGAUCACCCAUGUAGGAUAUGGUACGCUUUGUGUGCUAGAAGGAUAUGGAGAGG | – | – | 18.8 | 18.6 |
| UCGUUAUAUGAAGGAUAUACUUAACAUGAGGAUCACCCAUGUGGUGUUGUGAGUGAGUGAGUUUAGUAGAAGGUCAAUUCUUUU | – | – | 212 | 214 |
| GAGUUUACGUUUGUCACUUAGCGAGAGGAUAUGGAAAACAAGACAUGAGGAUCACCCAUGUACUAUCAGAAGGCUCGAGUACGA | 7.26 | 5.59 | – | – |
| GCGGUAAAGAUCCAUUUUUACAACAUGAGGAUCACCCAUGUGCAGGAUAUCGAAUGUUUUAUAUUCGAGAAGGGCAAUUACCGC | – | – | 20.7 | 57.5 |
| GCCAUCGCAUGAGGAUAUGCUCCGGUUUCCGGAGCAGAAGGCAUGUCAUAAGACAUGAGGAUCACCCAUGUAGCUAAGAUGGCA | 307 | 11.9 | – | – |
| UGUGUGUGGGCAGGAUAUGCAUGAAUAUAUAUGAUGUAGUAUGAUGUAACAUGAGGAUCACCCAUGUAGAAGGGCCGGUGUAUG | – | – | 133 | 133 |
| CAGCGCUGUCGAGAGGAUAUGCGGUGAUGGACAUGAGGAUCACCCAUGUUAGCGAUAGUAUUACGGUAGAAGGCUCUACAGCUGC | 92.2 | 16.7 | – | – |
| GGCGGUCGGGAGGAUAUUCGGGCUGUUUGGCUUGGAGAAGGCUCGACAUGAGGAUCACCCAUGUAAGUGUUCUU | – | – | 376 | 406 |
| UUACUAUUACAGAAGGUUUAAUAAUAUAUAAAAGAAGGAUAUGUAACAUGAGGAUCACCCAUGUUUCACCCACAUGAGGAUCAU | – | – | 10.8 | 10.4 |
| UCUUUACUGGUCAGGAUAUACAUUCGCUACUCCUUGUAGAAGGGACAUGAGGAUCACCCAUGUACUUUACAUUC | – | – | 18.5 | 19.5 |
| GGUGGACAUGAGGAUCACCCAUGUGAGGAUAUCGGCUAUCUACUCGCUGACGGUUGCUCGAGAAGGCACAUUGU | – | – | 126 | 206 |
| GAGUGACAUGAGGAUCACCCAUGUGAGGAUAUCGGACGGACCAAGUUAACAUCCGCCGCGAGAAGGCACAUCGG | – | – | 114 | 31.1 |
| UGUGUGUGGCAGGAUAUGCCGGUAGUAGGACGGGUAGAAGGGUCUACAUGAGGAUCACCCAUGUGGCCGGUUGG | – | – | 17.7 | 17.7 |
| UGUGACAUGAGGAUCACCCAUGUAGAGGAUAUAGAGAUGAUGUUAGAGAAGAAUGUGUAGUAAGACUAGAAGGCUAUGUGUGUA | – | – | 32.8 | 28.2 |
| CACCGUUAGUGAGGAUAUCUUACAUGAGGAUCACCCAUGUAAUAAAUGAGAAUUUCGGAUGUAUUAGAGAAGGCACAAAUCGGC | – | – | 25.1 | 24.3 |
| ACACUACAUGAGGAUCACCCAUGUCAGGAUAUCGAUAUCACAACUCAUCAACCUCACUCGAGAAGGGACACAUA | – | – | 24 | 23.8 |
| AAGAAGUGAGGAUAUGGCCGGGUCCCUGGGUUUGGACCCGGCCAGAAGGCACAUGAGGAUCACCCAUGUAAGAA | – | – | 24 | 46.3 |
| UAUAUAUAGUAAGGAUAUGUAUUAAUUUUGUAAACAGAAGGUACUGACAUGAGGAUCACCCAUGUUUUAGUGUGGGCAUGUAGA | – | – | 130 | 208 |
| GGAGCCCAGUCAGGAUAUGUAACGCUAAGGCUGUUACAUGAGGAUCACCCAUGUUUCACCGUGAAACAGAAGGGACAAUUGGCG | 500 | 147 | – | – |
| AUAAAACAUGAGGAUCACCCAUGUAAAAAUAUGGGAGGAUAUGCGAAAUAAAAUAAAUAAGCAGAAGGCCUAAAAA | 50.4 | 23.7 | – | – |
| GUCGGAAACGACAAAAGUAUGGAUCCAGAAGGCAUGACACAUGAGGAUCACCCAUGUCUAAGAUAUGAGGAUAUGGAUCCAUAC | 4.97 | 4.71 | – | – |
| GGAUAGGAUAGAGGAUAUACGUGCUAGAGAUACUAGCAAAAUUUCCUCACAUGAGGAUCACCCAUGUAGAAGGCUGUCCUAUCG | – | – | 10.6 | 193 |
| AAAUUUAACGAAGGAUAUGCUGACAUGAGGAUCACCCAUGUGUGCCUUGUGUUACUGACUCGGAAGCAGAAGGUCGUAUACAUA | – | – | 400 | 552 |

| Sequence | apparent Kd [1] [nM] | apparent Kd [2] [nM] | apparent Kd [3] [nM] | apparent Kd [4] [nM] |
| --- | --- | --- | --- | --- |
| GUCAUGUGAGGAUAUGUAGCCACGAAAUCUUGUAGAGGCAGACAGAAGGCACAUGAGGAUCACCCAUGUGUUUU | – | – | 31.6 | 258 |
| AGCUGUGGCAGAGGAUAUACUACUAUAAUCCAUUGCAAAUAGCGAUGGACAUGAGGAUCACCCAUGUAGAAGGCUGUCACAGCA | – | – | 45.6 | 176 |
| GCUUGAGCAGGAUAUACAUGAGGAUCACCCAUGUUGAGCUUGAGGAUCUUCGAGUUCGGUAGAAGGGUUCGAGU | – | – | 22.1 | 59.5 |
| AGUCGGAGCAGAGGAUAUACAUGAGGAUCACCCAUGUAAUAUGAUCUAGCCUGGAAACAGGCAAUGUAGAAGGCUGCUCCGACA | – | – | 90.3 | 709 |
| AAUUAUUAUUGAGGAUAUCGUAUUGAAACAAUACGAGAAGGCGGUAUAAACAUGAGGAUCACCCAUGUGAGCCUGAUGCUUAUG | – | – | 28.4 | 58.9 |
| UUGGACGUCGUAGGAUGUGUAGGAUAUUCCUACAUGAGGAUCACCCAUGUUGACAUGGAAGAAGGACAGAAGGACGAUGUCCAU | 386 | 12.9 | – | – |
| GUAGGACAUGAGGAUCACCCAUGUGGGAGGGAACGAGGAUAUGUGAAAGGAUUGAAGAGGACAGAAGGCGUGGAGG | 44.4 | 35.3 | – | – |
| GUCAGCUCGUGAGGAUAUACAACACUGCUUCGGCCGUGUAUUAAGAUCACAUGAGGAUCACCCAUGUAGAAGGCACGAGCUGAU | – | – | 13.6 | 228 |
| GGAUAGGACAGAGGAUAUACGUGCUAGAGAUACUAGCAAAAUUUUCUCACAUGAGGAUCACCCAUGUAGAAGGCUGUCCUAUCG | – | – | 5.08 | 17.4 |
| AAAGCUGAAGGAUAUACUUGGAAAAAAAAAAAAAAAAAAAAACAUGAGGAUCACCCAUGUAGAAGGUCAGAUAA | – | – | 48.2 | 39.8 |
| GGGUACAUCGGAGGAUAUCAUGUAAAUACAUGAGGAUCACCCAUGUCGAUGGAGACAUCGGAGAUUGAGAAGGCCGAUGUACUG | 169 | 8.5 | – | – |
| UUUUACUAGUAAGGAUAUAUUAGCGAUUAGCUUGUAGAAGGUACAGUCUUAUGUAUAACAUGUUAACAUGAGGAUCACCCAUGU | 52 | 34.2 | – | – |
| GAGCGAAAGCUCAAUGUCGAUAGCAGAAGGACAUGUAAAAUCAUGAAAACAUGAGGAUCACCCAUGUAGGAUAUGCUAUCGACU | – | – | 23 | 371 |
| AUUUUACAUGAGGAUCACCCAUGUUUUGGCGGGUCAGGAUAUAGAUCGGAUGAGUUCUGUCUAGAAGGGACAUGUU | 49.7 | 29.6 | – | – |
| GGUGCUAUGUAGAAGGCAGAUCUGAUUCAGAUCUGAGGAUAUACAUGAGGAUCACCCAUGUUAUGCACCAGCACGAGAGUGCAG | – | – | 8.07 | 14 |
| CUAUGCCGAACAGGAUAUUCGAUCAAAAGGAUAGAAGAAGGGUUACAUGAGGAUCACCCAUGUAUGCACAUGAGGAUCCCUUAA | – | – | 255 | 296 |
| ACACAUGAGGAUCACCCAUGUACUCGACACAUUCAUUGGGCACAGGAUAUACGGUGAAGUCUUUCGUAGAAGGGUGCUAGUGUG | 84 | 18.4 | – | – |
| AUGCCCGGAGGAUAUACACUAAAAGUCCGGUGCUAGGGUAGACAUGAGGAUCACCCAUGUAGAAGGCCGAGGCA | – | – | 53.2 | 101 |
| ACAAAUGGAGGAUAUACAUGAGGAUCACCCAUGUUUAUCCUACAUAUGUGAUACUCAUGUAGAAGGCCAUAUGA | – | – | 12.7 | 12.5 |
| UGUCAAGCAGGAUAUGCACGUAAUAACAUGAGGAUCACCCAUGUGACCGAUUUAUAUUUUGCAGAAGGGCUUGUUU | – | – | 79.7 | 78.2 |
| CUGGAAUACAGACAUGAGGAUCACCCAUGUUUAAGGGAGGCACAGGAUAUGUCGACGCACCAUAGACAGAAGGGUGACUUGCUU | 47.8 | 20.3 | – | – |
| UACAUGAGGAUCACCCAUGUUUUGUCGUGUAUGGUAUUUAUCUAGGAUAUCAAUUGAGUUAUUUAUGAGAAGGAGAAUAUUAAU | – | – | 41.7 | 44 |
| AAAACACAUGAGGAUCACCCAUGUGAGGAUAUGUUCAUUGUGAGCAAACUUAUGAUGAACAGAAGGCACAUAAA | – | – | 45.5 | 50.7 |
| UAGUGAUUGCAAGGAUAUGCUUAUGUUUAAUUUUUUUUAAUAUCUAACAUGAGGAUCACCCAUGUGCAGAAGGUGCUUGAUUUG | 66.1 | 58.7 | – | – |
